In ChEMBL document CHEMBL5653623 (J Pharmacol Exp Ther, 2015):

Key:
[1] = Unbound plasma concentration in C57Bl/6 mouse administered for 11 days; format: ADME, cell-free; settings: 264 h, dose 3-100 mg/kg, time 11 day
Procedure, shortened: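 Male C57Bl/6 mice, singly housed on a reversed 12 h light cycle, were fed diet formulated to give 3, 10, 30, 60 or 120 mg/kg/day (assumes 3 g/day intake) or untreated diet for 11 days. Body weight and food intake were monitored. Spontaneous locomotion and rearing were recorded over 60 min. On day 11, mice were euthanized 4, 8 or 24 h after dark onset and plasma and brain drug levels measured; n = 5 per group.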

[2] = Oral biavailability in C57Bl/6 mouse at 10 mg/kg measured after 480 mins by LC-MS/MS analysis; format: ADME, organism-based; settings: in vivo
Procedure, shortened: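 Male C57Bl/6 mice (20-25 g) given a single IV dose (2 mg/kg) or oral dose (10 mg/kg). Blood was sampled at 5, 15, 30, 60, 120, 240, 360 and 480 min and plasma prepared by centrifugation. Plasma drug levels were measured by LC/MS/MS. Values are mean (CV%), N=3.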

Drug uptake(free) [1]: Dose-Dependent Effect
bioavailability [2]: 45%
SMILES: C[C@@H]1CN(c2cc(-c3n[nH]c4ccc(OC5(C)CC5)cc34)ncn2)C[C@H](C)O1 [MLi-2]
